Reference: ChEMBL document CHEMBL4334424, “The winding road of the uvaretin class of natural products: from total synthesis to bioactive agent discovery” (Medchemcomm, 2019)
pIC50: −log10 of the molar value.

Key:
U-937 = test: Cytotoxicity against human U937 cells assessed as reduction in cell viability incubated for 72 hrs by alamar blue assay; assay type: functional, cell-based; conditions: U-937, 72 h
How it was run: (§1)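 Suspension cells (2200/well, 384-well) were added directly onto compound in media with no attachment period. Compounds spanned 31.6 nM–200 μM in triplicate, with 72 h exposure at 37 °C, 5% CO2. Alamar Blue was added for the last 3 h and fluorescence read (ex 560/em 590 nm). IC50 came from ≥3 independent experiments.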

MIA PaCa-2 [1] = test: Cytotoxicity against human MIAPaCa2 cells assessed as combinational index at 2.5 uM incubated for 72 hrs in presence of 50 uM 6TP by alamar blue assay; assay type: functional
How it was run: (§2)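 Combination assay in 96-well plates with 100 μL final volume and 1% DMSO. Two test-compound concentrations were crossed with five 6TP concentrations, then cells were added (4000/well adherent, 7000/well suspension). Plates ran 72 h at 37 °C, 5% CO2, with Alamar Blue viability read-out and ≥3 independent experiments. Combination index was calculated by the Chou–Talalay method.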

MIA PaCa-2 [2] = test: Cytotoxicity against human MIAPaCa2 cells assessed as combinational index at 5 uM incubated for 72 hrs in presence of 100 uM 6TP by alamar blue assay; assay type: functional; how it was run: as §2
HeLa = test: Cytotoxicity against human HeLa cells assessed as reduction in cell viability incubated for 72 hrs by alamar blue assay; assay type: functional, cell-based
How it was run: (§3)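 Adherent cells were seeded at 1500 cells/well in 384-well plates and allowed 2–3 h to attach. Compounds in DMSO, diluted in media over 31.6 nM–200 μM, were tested in triplicate for 72 h continuous exposure at 37 °C, 5% CO2. Alamar Blue was added for the final 3 h and fluorescence read (ex 560/em 590 nm). IC50 was fitted from ≥3 independent experiments.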

REH [3] = test: Cytotoxicity against human REH cells assessed as cell viability at 5 uM incubated for 72 hrs in presence of 50 uM 6TP by alamar blue assay (reference value: 21.9 %); assay type: functional; how it was run: as §2
MIA PaCa-2 [4] = test: Cytotoxicity against human MIAPaCa2 cells assessed as cell viability at 2.5 uM incubated for 72 hrs in presence of 100 uM 6TP by alamar blue assay (reference value: 30.7 %); assay type: functional; how it was run: as §2
REH [5] = test: Cytotoxicity against human REH cells assessed as cell viability at 2.5 uM incubated for 72 hrs in presence of 25 uM 6TP by alamar blue assay (reference value: 12.2 %); assay type: functional; how it was run: as §2
MIA PaCa-2 [6] = test: Cytotoxicity against human MIAPaCa2 cells assessed as cell viability at 2.5 uM incubated for 72 hrs by alamar blue assay (reference value: 0 %); assay type: functional; conditions: MIA PaCa-2, 72 h, read-out: Activity; how it was run: as §2
MIA PaCa-2 [7] = test: Cytotoxicity against human MIAPaCa2 cells assessed as combinational index at 2.5 uM incubated for 72 hrs in presence of 100 uM 6TP by alamar blue assay; assay type: functional; how it was run: as §2
REH [8] = test: Cytotoxicity against human REH cells assessed as combinational index at 5 uM incubated for 72 hrs in presence of 100 uM 6TP by alamar blue assay; assay type: functional; how it was run: as §2
REH [9] = test: Cytotoxicity against human REH cells assessed as combinational index at 2.5 uM incubated for 72 hrs in presence of 50 uM 6TP by alamar blue assay; assay type: functional; how it was run: as §2
MIA PaCa-2 [10] = test: Cytotoxicity against human MIAPaCa2 cells assessed as cell viability at 5 uM incubated for 72 hrs by alamar blue assay (reference value: 0 %); assay type: functional; conditions: MIA PaCa-2, 72 h, read-out: Activity; how it was run: as §2
A549 = test: Cytotoxicity against human A549 cells assessed as reduction in cell viability incubated for 72 hrs by alamar blue assay; assay type: functional, cell-based; conditions: A549, 72 h; how it was run: as §3
REH [11] = test: Cytotoxicity against human REH cells assessed as cell viability at 5 uM incubated for 72 hrs by alamar blue assay (reference value: 0 %); assay type: functional; conditions: read-out: Activity; how it was run: as §2
MIA PaCa-2 [12] = test: Cytotoxicity against human MIAPaCa2 cells assessed as cell viability at 5 uM incubated for 72 hrs in presence of 100 uM 6TP by alamar blue assay (reference value: 30.7 %); assay type: functional; how it was run: as §2
MIA PaCa-2 [13] = test: Cytotoxicity against human MIAPaCa2 cells assessed as combinational index at 2.5 uM incubated for 72 hrs in presence of 25 uM 6TP by alamar blue assay; assay type: functional; how it was run: as §2
REH [14] = test: Cytotoxicity against human REH cells assessed as cell viability at 5 uM incubated for 72 hrs in presence of 25 uM 6TP by alamar blue assay (reference value: 12.2 %); assay type: functional; how it was run: as §2
REH [15] = test: Cytotoxicity against human REH cells assessed as cell viability at 2.5 uM incubated for 72 hrs in presence of 50 uM 6TP by alamar blue assay (reference value: 21.9 %); assay type: functional; how it was run: as §2
REH [16] = test: Cytotoxicity against human REH cells assessed as cell viability at 5 uM incubated for 72 hrs in presence of 100 uM 6TP by alamar blue assay (reference value: 49.5 %); assay type: functional; how it was run: as §2
REH [17] = test: Cytotoxicity against human REH cells assessed as cell viability at 2.5 uM incubated for 72 hrs in presence of 10 uM 6TP by alamar blue assay (reference value: 10.8 %); assay type: functional; how it was run: as §2
MIA PaCa-2 [18] = test: Cytotoxicity against human MIAPaCa2 cells assessed as combinational index at 5 uM incubated for 72 hrs in presence of 200 uM 6TP by alamar blue assay; assay type: functional; how it was run: as §2
REH [19] = test: Cytotoxicity against human REH cells assessed as combinational index at 2.5 uM incubated for 72 hrs in presence of 100 uM 6TP by alamar blue assay; assay type: functional; how it was run: as §2
MIA PaCa-2 [20] = test: Cytotoxicity against human MIAPaCa2 cells assessed as cell viability at 2.5 uM incubated for 72 hrs in presence of 10 uM 6TP by alamar blue assay (reference value: 6.9 %); assay type: functional; how it was run: as §2
MIA PaCa-2 [21] = test: Cytotoxicity against human MIAPaCa2 cells assessed as cell viability at 2.5 uM incubated for 72 hrs in presence of 25 uM 6TP by alamar blue assay (reference value: 6.4 %); assay type: functional; how it was run: as §2
REH [22] = test: Cytotoxicity against human REH cells assessed as combinational index at 5 uM incubated for 72 hrs in presence of 50 uM 6TP by alamar blue assay; assay type: functional; how it was run: as §2
MIA PaCa-2 [23] = test: Cytotoxicity against human MIAPaCa2 cells assessed as combinational index at 5 uM incubated for 72 hrs in presence of 25 uM 6TP by alamar blue assay; assay type: functional; how it was run: as §2
HCT-116 = test: Cytotoxicity against human HCT116 cells assessed as reduction in cell viability incubated for 72 hrs by alamar blue assay; assay type: functional, cell-based; conditions: HCT-116, 72 h; how it was run: as §3
REH [24] = test: Cytotoxicity against human REH cells assessed as combinational index at 2.5 uM incubated for 72 hrs in presence of 25 uM 6TP by alamar blue assay; assay type: functional; how it was run: as §2
REH [25] = test: Cytotoxicity against human REH cells assessed as cell viability at 5 uM incubated for 72 hrs in presence of 10 uM 6TP by alamar blue assay (reference value: 10.8 %); assay type: functional; how it was run: as §2
REH [26] = test: Cytotoxicity against human REH cells assessed as combinational index at 5 uM incubated for 72 hrs in presence of 25 uM 6TP by alamar blue assay; assay type: functional; how it was run: as §2
MIA PaCa-2 [27] = test: Cytotoxicity against human MIAPaCa2 cells assessed as cell viability at 5 uM incubated for 72 hrs in presence of 10 uM 6TP by alamar blue assay (reference value: 6.9 %); assay type: functional; how it was run: as §2
MIA PaCa-2 [28] = test: Cytotoxicity against human MIAPaCa2 cells assessed as combinational index at 2.5 uM incubated for 72 hrs in presence of 200 uM 6TP by alamar blue assay; assay type: functional; how it was run: as §2
MIA PaCa-2 [29] = test: Cytotoxicity against human MIAPaCa2 cells assessed as cell viability at 5 uM incubated for 72 hrs in presence of 25 uM 6TP by alamar blue assay (reference value: 6.4 %); assay type: functional; how it was run: as §2
REH [30] = test: Cytotoxicity against human REH cells assessed as combinational index at 2.5 uM incubated for 72 hrs in presence of 200 uM 6TP by alamar blue assay; assay type: functional; how it was run: as §2
REH [31] = test: Cytotoxicity against human REH cells assessed as cell viability at 2.5 uM incubated for 72 hrs by alamar blue assay (reference value: 0 %); assay type: functional; conditions: read-out: Activity; how it was run: as §2
MIA PaCa-2 [32] = test: Cytotoxicity against human MIAPaCa2 cells assessed as reduction in cell viability incubated for 72 hrs by alamar blue assay; assay type: functional, cell-based; conditions: MIA PaCa-2, 72 h; how it was run: as §3
REH [33] = test: Cytotoxicity against human REH cells assessed as combinational index at 5 uM incubated for 72 hrs in presence of 200 uM 6TP by alamar blue assay; assay type: functional; how it was run: as §2
MIA PaCa-2 [34] = test: Cytotoxicity against human MIAPaCa2 cells assessed as combinational index at 5 uM incubated for 72 hrs in presence of 50 uM 6TP by alamar blue assay; assay type: functional; how it was run: as §2
REH [35] = test: Cytotoxicity against human REH cells assessed as reduction in cell viability incubated for 72 hrs by alamar blue assay; assay type: functional, cell-based; how it was run: as §1
MIA PaCa-2 [36] = test: Cytotoxicity against human MIAPaCa2 cells assessed as cell viability at 2.5 uM incubated for 72 hrs in presence of 50 uM 6TP by alamar blue assay (reference value: 13.8 %); assay type: functional; how it was run: as §2
MIA PaCa-2 [37] = test: Cytotoxicity against human MIAPaCa2 cells assessed as cell viability at 5 uM incubated for 72 hrs in presence of 50 uM 6TP by alamar blue assay (reference value: 13.8 %); assay type: functional; how it was run: as §2
REH [38] = test: Cytotoxicity against human REH cells assessed as cell viability at 2.5 uM incubated for 72 hrs in presence of 100 uM 6TP by alamar blue assay (reference value: 49.5 %); assay type: functional; how it was run: as §2

With `COCOc1cc(OC)c(C(=O)/C=C/c2ccccc2)c(OCOC)c1` the pIC50 (U-937) was 5.23, the CI (MIA PaCa-2 [1]) was 0.79 and the CI (MIA PaCa-2 [2]) was 0.36. The pIC50 (HeLa) was 5.01, the Activity (REH [3]) was 26.1% and the Activity (MIA PaCa-2 [4]) was 49.1%. The Activity (REH [5]) was 13.5%, the viability at 2.5 µM (MIA PaCa-2 [6]) was 10.2% and the CI (MIA PaCa-2 [7]) was 0.72. For the same compound, the CI (REH [8]) was 1.06, the CI (REH [9]) was 1.36 and the viability at 5 µM (MIA PaCa-2 [10]) was 16.2%. For the same compound, the pIC50 (A549) was 5.38, the viability at 5 µM (REH [11]) was 9% and the Activity (MIA PaCa-2 [12]) was 61.2%. The CI (MIA PaCa-2 [13]) was 0.67, the Activity (REH [14]) was 19.1% and the Activity (REH [15]) was 22.1%. It also gave an Activity (REH [16]) of 51%, an Activity (REH [17]) of 11.1% and a CI (MIA PaCa-2 [18]) of 0.19. For the same compound, the CI (REH [19]) was 1.36, the Activity (MIA PaCa-2 [20]) was 16.5% and the Activity (MIA PaCa-2 [21]) was 18.6%. The CI (REH [22]) was 0.84, the CI (MIA PaCa-2 [23]) was 0.55 and the pIC50 (HCT-116) was < 4.70. The CI (REH [24]) was 0.81, the Activity (REH [25]) was 12.7% and the CI (REH [26]) was 0.67. It also gave an Activity (MIA PaCa-2 [27]) of 25.4%, a CI (MIA PaCa-2 [28]) of 0.31 and an Activity (MIA PaCa-2 [29]) of 30%. It also gave a CI (REH [30]) of 0.63, a viability at 2.5 µM (REH [31]) of 8.1% and a pIC50 (MIA PaCa-2 [32]) of 5.66. The CI (REH [33]) was 0.64, the CI (MIA PaCa-2 [34]) was 0.51 and the pIC50 (REH [35]) was 5.04. It also gave an Activity (MIA PaCa-2 [36]) of 25.1%, an Activity (MIA PaCa-2 [37]) of 40.8% and an Activity (REH [38]) of 51%.
